{
  "source": "paper PMC3694763",
  "about": "(Angewandte Chemie (International Ed. in English), 2012)",
  "key": {"[1]": {"molecular_target": "plasmin (Homo sapiens, UniProt P00747)", "sequence (P00747 97-580 limits assumed, species assumed)": "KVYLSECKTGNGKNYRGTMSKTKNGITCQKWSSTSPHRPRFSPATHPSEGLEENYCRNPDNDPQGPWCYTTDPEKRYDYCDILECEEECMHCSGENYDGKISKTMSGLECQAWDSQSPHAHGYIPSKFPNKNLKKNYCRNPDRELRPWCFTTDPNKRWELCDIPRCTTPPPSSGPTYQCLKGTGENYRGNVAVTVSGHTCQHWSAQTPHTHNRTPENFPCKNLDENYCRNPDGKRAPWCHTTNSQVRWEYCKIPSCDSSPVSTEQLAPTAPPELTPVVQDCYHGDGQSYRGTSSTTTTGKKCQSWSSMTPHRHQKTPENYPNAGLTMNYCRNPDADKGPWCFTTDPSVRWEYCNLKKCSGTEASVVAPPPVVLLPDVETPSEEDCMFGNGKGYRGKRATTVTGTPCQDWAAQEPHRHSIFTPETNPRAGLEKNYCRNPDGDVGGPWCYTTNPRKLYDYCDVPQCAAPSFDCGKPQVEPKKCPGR", "sequence (P00747 581-810 limits assumed, species assumed)": "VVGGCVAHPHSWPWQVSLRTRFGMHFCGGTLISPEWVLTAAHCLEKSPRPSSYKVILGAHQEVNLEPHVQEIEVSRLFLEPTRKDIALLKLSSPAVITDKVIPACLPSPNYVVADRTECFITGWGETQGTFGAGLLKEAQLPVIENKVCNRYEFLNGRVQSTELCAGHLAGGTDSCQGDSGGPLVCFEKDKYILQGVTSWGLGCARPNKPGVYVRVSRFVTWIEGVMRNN", "experiment": "Determination of kcat/Km, cleavage by plasmin", "assay_type": "biochemical", "details": "for selectivity for thrombin over plasmin (ratio of kcat/Km): kcat/Km thrombin versus plasmin"}, "[2]": {"molecular_target": "factor Xa (Homo sapiens, UniProt P00742)", "sequence (P00742 41-179 limits assumed)": "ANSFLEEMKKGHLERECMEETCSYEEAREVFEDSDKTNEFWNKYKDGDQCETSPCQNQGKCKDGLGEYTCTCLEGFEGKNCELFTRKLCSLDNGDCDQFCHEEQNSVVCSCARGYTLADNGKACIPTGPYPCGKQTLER", "sequence (P00742 235-488 limits assumed)": "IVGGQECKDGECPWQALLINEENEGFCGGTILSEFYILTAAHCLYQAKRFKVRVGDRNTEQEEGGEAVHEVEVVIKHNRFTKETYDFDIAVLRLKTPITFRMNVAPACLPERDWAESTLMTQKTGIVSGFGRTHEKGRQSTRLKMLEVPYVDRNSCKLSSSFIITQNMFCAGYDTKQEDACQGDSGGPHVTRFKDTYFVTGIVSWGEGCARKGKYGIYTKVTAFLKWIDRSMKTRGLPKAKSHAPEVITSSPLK", "experiment": "Determination of kcat/Km, cleavage by factor Xa", "assay_type": "biochemical", "details": "for kcat/Km for factor Xa: 150 mM NaCl, 20 mM Tris pH 7.5, 2 mM CaCl2, 1% BSA, 37°C, Cy5 fluorescence"}, "[3]": {"molecular_target": "T1, thrombin (Homo sapiens, UniProt P00734)", "experiment": "Determination of kcat/Km, cleavage by thrombin", "assay_type": "biochemical", "details": "PPRSFL replaced with norleucine-TPRSFL"}, "[4]": {"molecular_target": "thrombin activity in developing blood clots (Mus musculus, UniProt P19221)", "experiment": "Tail-clip model, ratiometric Cy5/Cy7 imaging of developing blood clots", "assay_type": "in vivo", "details": "mouse tail clot"}, "[5]": {"tested_on": "pro-coagulation enzymes (thrombin, plasmin, factor Xa)", "assay_type": "biochemical", "details": "1 µM RACPP, 50 nM enzyme, 37°C; tricine gel, Cy5/Cy7 ratio image", "how_it_was_run": "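Each ratiometric probe was incubated separately with purified enzyme for set times. Cleavage products were separated on tricine-SDS polyacrylamide gels. Gels were imaged multispectrally with 620 nm excitation, collecting Cy5 (660–720 nm) and Cy7 (760–830 nm) emission. Cy5 images were divided by Cy7 images and pseudocoloured from blue (ratio minimum) to red (ratio maximum).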"}, "[6]": {"molecular_target": "MMP-9 (Homo sapiens, UniProt P14780)", "sequence (P14780 107-707)": "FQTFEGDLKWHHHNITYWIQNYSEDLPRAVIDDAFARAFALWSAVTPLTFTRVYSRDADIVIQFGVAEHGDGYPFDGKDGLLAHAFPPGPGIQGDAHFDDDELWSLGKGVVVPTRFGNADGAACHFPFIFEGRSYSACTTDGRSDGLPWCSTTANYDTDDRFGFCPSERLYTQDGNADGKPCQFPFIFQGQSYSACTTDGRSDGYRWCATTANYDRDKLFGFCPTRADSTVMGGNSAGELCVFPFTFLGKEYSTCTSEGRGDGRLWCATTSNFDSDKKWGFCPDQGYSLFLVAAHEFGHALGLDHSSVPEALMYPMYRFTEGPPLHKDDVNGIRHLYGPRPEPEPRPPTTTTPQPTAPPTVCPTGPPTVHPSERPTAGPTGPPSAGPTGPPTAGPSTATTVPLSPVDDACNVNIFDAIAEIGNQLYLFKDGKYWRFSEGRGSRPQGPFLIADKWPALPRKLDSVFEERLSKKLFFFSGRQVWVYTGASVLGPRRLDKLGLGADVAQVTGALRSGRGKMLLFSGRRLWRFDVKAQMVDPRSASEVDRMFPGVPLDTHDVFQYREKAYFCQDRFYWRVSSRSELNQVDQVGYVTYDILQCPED", "experiment": "Addition of purified MMP-9 to developing blood pools of injected mice", "assay_type": "in vivo, mouse", "details": "blood pool of injected mice; MMP-9 1 µl of 1.5 µM, 10 minutes"}, "[7]": {"molecular_target": "T1, thrombin", "assay_type": "biochemical", "details": "probe diluted in mouse plasma", "how_it_was_run": "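Probe construction: Cy5 sits on the polycationic domain and the Cy7 acceptor on the polyanionic domain, joined by a thrombin-cleavable linker, so the intact probe undergoes FRET. Emission spectra were recorded in mouse plasma in a cuvette spectrofluorometer before and after adding purified thrombin. Cy5 emission peaks near 670 nm and Cy7 re-emission near 780 nm.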"}},
  "data": [
    {"substance": "Cy7-NH-e9-c(S-Peg12)oDPRSFL-r9-c(Cy5)-CONH2 [RACPPDPRSFL]", "values": [
      {"measurement": "kcat/Km for plasmin", "setting": "[1]; 150 mM NaCl, 20 mM Tris pH 7.5, 2 mM CaCl2, 1% BSA, 37°C, Cy5 fluorescence", "result": 10000, "unit": "M⁻¹ s⁻¹"},
      {"measurement": "selectivity for thrombin over plasmin (ratio of kcat/Km)", "setting": "[1]", "result": "less than 2 fold"},
      {"measurement": "kcat/Km for factor Xa", "setting": "[2]", "result": 6200, "unit": "M⁻¹ s⁻¹"},
      {"measurement": "selectivity for thrombin over factor Xa (ratio of kcat/Km)", "setting": "[2]; kcat/Km thrombin versus factor Xa", "result": "less than 2 fold"}
    ]},
    {"substance": "Cy7-NH-e9-c(S-Peg12)oNLeTPRSFL-r9-c(Cy5)-CONH2 [RACPPNleTPRSFL]", "values": [
      {"measurement": "acceleration of thrombin cleavage relative to RACPPPPRSFL", "setting": "[3]", "result": "approximately 90 fold"},
      {"measurement": "selectivity for thrombin over plasmin (ratio of kcat/Km)", "setting": "[1]", "result": 52.5, "unit": "fold"},
      {"measurement": "Cy5/Cy7 ratio at 15 minutes post injury", "setting": "[4]; 10 nmol", "result": 7.2},
      {"measurement": "change of Cy5/Cy7 ratio at 15 minutes post injury", "setting": "[4]; 10 nmol", "result": "tenfold"},
      {"measurement": "Cy5/Cy7 ratio at one minute post injury", "setting": "[4]; 10 nmol, n = 3, mean (±SD)", "result": "0.75(±0.11)"},
      {"measurement": "Cy5/Cy7 ratio at five minutes post injury", "setting": "[4]; 10 nmol, n = 3, p = 0.01 vs one minute", "result": "3.1(±0.45)"}
    ]},
    {"substance": "Cy7-NH-e9-c(S-Peg12)oPLGC(Me)AG-r9-c(Cy5)-CONH2 [RACPPPLGC(Me)AG]", "values": [
      {"measurement": "cleavage by thrombin, plasmin, factor Xa on SDS-PAGE (selectivity)", "setting": "[5]", "result": "not cleaved by any of the pro-coagulation enzymes"},
      {"measurement": "Cy5/Cy7 emission ratio at the wound site over 40 minutes of clotting", "setting": "[4]; 10 nmol control probe", "result": "low and stable"},
      {"measurement": "ratiometric contrast after local addition of purified MMP-9", "setting": "[6]", "result": "spectacular local ratiometric contrast"}
    ]},
    {"substance": "Cy7-NH-e9-c(S-Peg12)oPPRSFL-r9-c(Cy5)-CONH2 [RACPPPPRSFL]", "values": [
      {"measurement": "selectivity for thrombin over plasmin (ratio of kcat/Km)", "setting": "[1]", "result": 14.3, "unit": "fold"},
      {"measurement": "kcat/Km for factor Xa", "setting": "[2]", "result": "no detectable activity"},
      {"measurement": "change in the Cy5/Cy7 emission ratio on addition of purified thrombin", "setting": "[7]; cuvet spectrofluorometer", "result": 34, "unit": "fold"},
      {"measurement": "increase in Cy5 emission on addition of purified thrombin", "setting": "[7]; approx. 670 nm", "result": 8.8, "unit": "fold"},
      {"measurement": "decrease in Cy7 re-emission on addition of purified thrombin", "setting": "[7]; approx. 780 nm", "result": 3.8, "unit": "fold"},
      {"measurement": "cleavage by thrombin, plasmin, factor Xa on SDS-PAGE (selectivity)", "setting": "[5]", "result": "selective for thrombin"},
      {"measurement": "change in Cy5/Cy7 ratio from one to five minutes post injury", "setting": "[4]; 10 nmol", "result": "no significant change"},
      {"measurement": "time post injury at which a Cy5/Cy7 ratio increase was detectable", "setting": "[4]; 10 nmol probe", "result": 10, "unit": "min"}
    ]},
    {"substance": "lepirudin [reference compound]", "values": [
      {"measurement": "effect on cleavage and ratio change of RACPPNleTPRSFL", "setting": "[4]; lepirudin 0.5 mg/mouse immediately prior to probe injection", "result": "inhibited the cleavage and ratio change"}
    ]}
  ]
}
